Data taken from ChEMBL document CHEMBL1128670, “Hypoxia-selective antitumor agents. 11. Chlorambucil N-oxide: a reappraisal of its synthesis, stability, and selective toxicity for hypoxic cells” (J Med Chem, 1995).

What was measured:
CHO-AA8 [1] = assay: Activity to reduce the surviving fraction to 10% (CT10) was used as an inverse measure of cytotoxic potency in aerobic conditions; type: functional, Cricetulus griseus
Summary of the method: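 Clonogenic survival assay in magnetically stirred 10 mL suspensions of late-log AA8 cells (10⁶/mL) under continuous gassing with 5% CO₂ in air. Samples were removed periodically during drug exposure. CT₁₀ is the concentration × time giving 10% surviving fraction, used as an inverse measure of cytotoxicity.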

UV4 = assay: Growth inhibition activity was measured in repair deficient UV4 cells under aerobic conditions (4 hours drug exposure); type: functional, cell-based; conditions: Cricetulus griseus, UV4, 4 h
CHO-AA8 [2] = assay: Growth inhibition activity was measured in repair proficient AA8 cells under aerobic conditions (4 hours drug exposure); type: functional, cell-based; conditions: Cricetulus griseus, CHO-AA8, 4 h
[3] = Ratio of activities reducing surviving fraction to 10% (T10) under aerobic vs hypoxic conditions; type: functional
Summary of the method: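 Late-log AA8 cells (10⁶/mL) in stirred 10 mL suspensions were gassed continuously with 5% CO₂ in air or in N₂, with periodic sampling for clonogenic survival. The time to 10% survival (T₁₀) was found under each gas at the same drug concentration. The value is the mean of air/N₂ T₁₀ ratios; errors are ranges (two determinations) or standard errors.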

SMILES | CT10 (CHO-AA8 [1]) | IC50 (UV4) | IC50 (CHO-AA8 [2]) | Ratio [3]
O=C(O)CCCc1ccc(N(CCCl)OCCCl)cc1 | >2400 µM·h | 176 µM | 456 µM | –
O=C(O)CCCc1ccc(N(CCCl)CCCl)cc1 [CHLORAMBUCIL] | 85.2 µM·h | 1.2 µM | 38 µM | 1.28
O=C(O)CCCc1ccc(NCCCl)cc1 | 2080 µM·h | 90 µM | > 250 µM | 1.26
